HSF1 inhib – HSF1 inhibition | NIH3T3-HGL HSE-luciferase, MG132-induced, luminescence 8 h; hits give low values | activity change, negative = inhibition, % at 7.5 µM (by protocol) | 0.77% of 300,000 active | AID 2098;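 active = more than half of replicate wells show activity change below -50%, luminescence cut by over half; inconclusive = some wells, but at most half, below -50%; inactive = no replicate well below -50%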;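 also: luciferase reports HSF-1 transcriptional activity via heat shock element; 0% = median of DMSO wells and -100% = zero luminescence signal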
Lmaj promast – reduces viability of Leishmania major promastigotes; resazurin fluorescence viability; 9% of 200,000 active; inhibition, % at 10 µM; in the data active = inhibition above about 50%;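 also: promastigotes grown with compound for 44 hours at 28 °C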
Hsp70 act – transcriptional activators of Hsp70; HeLa Hsp70 promoter luciferase reporter, luminescence; scaled: vehicle 0, proteasome-inhibitor control 100%; activation, % at 10 µM; 0.04% of 200,000 active; AID 1203;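 active = activation above the mean across all tested compounds plus 3 SD, cutoff set per campaign, cut at about 5.5% in these data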;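 also: 100% = MG132 at 30 µM as the positive control and 0% = DMSO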
T cruzi repl – T. cruzi replication inhibition; T. cruzi beta-gal in NIH3T3, luminescence, 90 h; inhibition, % (no concentration beside the values); 1.4% of 300,000 active;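 active = mean inhibition across valid replicates above about 55%, limit read from the data; inconclusive = mean below that limit but half or more replicates reach it; inactive = mean below it, under half of replicates reach it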;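 also: signal also drops with host cell toxicity which is not excluded here; 0% = plate median of DMSO wells and 100% = zero luminescence signal; higher percent means less beta-gal luminescence so fewer parasites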
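System – NIH/3T3 host cells with β-galactosidase reporter T. cruzi · Doses – single 50 nL compound addition per well in DMSO · Reagent – 5000 T. cruzi trypomastigotes/well · Medium – Low-serum DMEM with 2% FBS · Timing – ≥90 h infection period, 3 h prior cell attachment · Evaluation – parasite load inhibition, % · Technique – GalScreen luminescence, 60 min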
HSF-1 act – increases HSF-1 driven luciferase reporter signal; NIH3T3-HGL HSF-1 luciferase reporter, MG132, 8 h; 100% = twice DMSO control signal; activation, % at 9 µM; 1.7% of 300,000 active; AID 504408;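 active = mean replicate activation of at least 50% with a set share of replicates each reaching 50%; inconclusive = only one of those two conditions met; inactive = mean below 50% and too few replicates reaching it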;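 also: 0% = median of the neutral control wells and 100% = twice that signal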
The depositor's hits bear a star; ? = inconclusive; · = no result shown. Shown is part of a subset that was picked to be rich in hits.

SMILES	HSF1 inhib	Lmaj promast	Hsp70 act	T cruzi repl	HSF-1 act
CCOC(=O)c1c(N)n(CCOC(=O)c2cccs2)c2nc3ccccc3nc12	12.1	60.3*	-0.1	-13.1	?
O=C(Nc1nc(-c2ccccn2)cs1)C1CC1	6.4	86.2*	0.4	-15.5	12.9
CCC(C)Nc1nnnc2c1sc1nc3c(cc12)COC(C)(C)C3 (stereo not given)	3.3	50.1*	-0.2	11.8	10.8
O=C(NC(=S)Nc1ccccc1Cl)c1cncc(Br)c1	1.5	·	·	1.3	0.8
Cc1c(NC(=O)COC(=O)c2cc3c4ccccc4n(C)c3s2)c(=O)n(-c2ccccc2)n1C	-2.3	95.6*	-0.1	13.8	19.9
Cc1occc1-c1nnc(-c2cc([N+](=O)[O-])cc([N+](=O)[O-])c2)o1	9.9	82.1*	0.1	66.1*	12.0
Cc1ccccc1-n1ncc2c1CC(C)(C)CC2NC(=O)CCCN1CCCC1=O (stereo not given)	0.5	·	·	-5.3	-7.0
CC(C)OCCCNc1ncnc2c1[nH]c1ccccc12	4.0	70.2*	-0.4	31.9	-4.7
COc1ccc(OC)c(NC(=O)CCc2nnc3ccc(N4CCC(C)CC4)nn23)c1	3.0	·	·	8.6	1.2
CC(=O)c1cccc(N=Cc2c(O)c3ccccc3oc2=O)c1	73.7	·	·	-10.4	105.7*
CCOC(=O)c1sc2nc(NC(=O)C3CC3)sc2c1C	4.6	1.6	0.4	7.7	19.1
CC(=O)N1c2ccc(S(=O)(=O)N3CCCCC3)cc2CC1C(=O)NCc1ccc(N(C)C)cc1 (stereo not given)	15.3	·	·	-9.6	39.1
CC(C)c1ccccc1-n1c(-c2cccnc2)n[nH]c1=S	-65.1*	-2.9	-0.2	-11.6	-71.3
c1ccc(CCNc2nc3ccccc3s2)cc1	27.2	-7.0	-0.3	8.5	55.9*
CCOc1cc(CNC(C)(C)C)ccc1OCC(=O)Nc1cccc(C(F)(F)F)c1	-4.7	84.4*	-0.2	12.3	2.9
CCN(CC)c1cc(C)c2cc(NC(=O)c3ccc(Br)o3)ccc2n1	0.5	79.8*	0.1	?	2.4
CN(C)C(CNC(=O)CCC(=O)c1ccc(Br)cc1)c1ccccc1 (stereo not given)	26.4	·	·	3.6	62.7*
COc1ccccc1N1CCN(C(CNS(=O)(=O)c2cc(F)ccc2F)c2cccnc2)CC1 (stereo not given)	1.4	90.0*	-0.1	64.7*	0.7
CCCCN(C(=O)c1ccc(Cl)c(S(=O)(=O)N2CCOCC2)c1)c1c(N)n(CCC)c(=O)[nH]c1=O	-5.7	·	·	-7.3	9.7
O=C(CSc1nc(C2CCCCC2)nc2ccccc12)NCc1ccc2c(c1)OCO2	8.8	53.0*	-0.2	23.1	7.7
CN(CC1CCCO1)S(=O)(=O)c1ccc(C(=O)Nc2nc(-c3ccccn3)cs2)cc1 (stereo not given)	·	100.3*	-0.5	·	·
C=CCSc1nnc(CNS(=O)(=O)c2ccc(C)cc2)n1C	-5.8	·	·	-7.7	-12.6
Cc1ccc(-c2nnn(C/C(N)=N/O)n2)cc1	3.2	0.7	-0.3	-1.3	14.5
O=C(O)Cn1c2ccccc2c2ccccc21	-0.1	-11.7	-0.1	-10.0	-9.0
Cc1c(N(C)S(=O)(=O)c2cccc(C(=O)NCC3CCCO3)c2)c(=O)n(-c2ccccc2)n1C (stereo not given)	-1.6	·	·	1.0	21.1
SMILES	HSF1 inhib	Lmaj promast	Hsp70 act	T cruzi repl	HSF-1 act
CCOC(=O)N1CCN(C(=O)c2ccc3c(c2)N(Cc2ccccc2)CCS3)CC1	0.2	·	·	20.7	-1.4
Cc1sc2nc(C3CC3)nc(SCC(=O)N3CCCc4ccccc43)c2c1C	8.3	93.5*	-0.3	20.0	-2.2
COc1ccc(OC)c(NC(=O)COC(=O)/C=C/c2c(C)nn(C3CCS(=O)(=O)C3)c2Cl)c1 (stereo not given)	7.3	1.7	0.1	0.5	31.5
O=C(N/N=C\c1ccccn1)c1ccccc1O	0.6	69.1*	0.0	-14.2	20.0
Cc1ccc(S(=O)(=O)/N=C2/C=C(Sc3ncn[nH]3)C(=O)c3ccccc32)c(C)c1	·	99.1*	-0.1	·	·
CCOc1ccc(OCC)c(-c2c(=O)n(OCc3ccc(C(C)(C)C)cc3)c3ccccc3[n+]2[O-])c1	-5.0	22.5	0.0	10.5	16.3
O=[N+]([O-])c1ccc(S(=O)(=O)Nc2ccc(-c3csc(-c4ccccc4)n3)cc2)cc1	5.5	21.8	0.0	65.6*	19.3
Cc1ccc(Nc2nc(CSc3nnc(-c4cccnc4)n3-c3ccccc3C)cs2)cc1	-6.0	97.0*	-0.3	12.0	-6.3
CCCCN(C)C1CCN(C(=S)Nc2cccc(SC)c2)CC1	-6.8	90.0*	0.1	43.8	-12.6
O=C1c2ccccc2C(=O)N1Nc1ccccc1	-6.0	32.9	0.0	12.4	3.2
O=C(NCCN1C(=O)S/C(=C\c2ccc(F)cc2)C1=O)C1CCN(S(=O)(=O)c2cccs2)CC1	6.1	20.8	-0.4	-1.4	11.1
OCCC1CN(Cc2ccc3nsnc3c2)CCN1CCc1ccccc1 (stereo not given)	8.1	83.9*	0.2	16.9	1.6
O=C(CCC(=O)N1CCN(S(=O)(=O)c2ccc(Cl)cc2)CC1)Nc1ccc2ccccc2c1	0.8	81.4*	0.1	-26.0	8.8
CCOc1ccc(N(CC(=O)N2CCc3ccccc32)S(=O)(=O)c2c(C)noc2C)cc1	28.0	16.5	0.0	6.3	36.9
CCNC(=S)N=Nc1c(O)n(Cc2ccc(Cl)cc2)c2ccccc12	-6.4	8.7	-0.2	-2.6	-4.6
CCCCNC(=O)C(c1ccc(OCC(=O)OC)c(C(=O)OC)c1)N(CCc1c[nH]c2ccccc12)C(=O)CCCCCN1C(=O)NC(c2ccc(-c3ccccc3)cc2)C(C(=O)OCc2ccccc2)=C1C (stereo not given)	-79.9*	·	·	34.0	-84.1
O=C(CS(=O)(=O)c1ccccc1)NCc1ccccc1	-3.5	·	·	-11.2	-4.7
CCOC(=O)C1CCN(C(=O)Cn2cc(C(=O)C3CC3)c3ccccc32)CC1	-3.0	1.0	-0.4	1.2	29.9
O=C(CCc1c[nH]c2ccccc12)OCc1ccc(Br)cc1	4.3	·	·	-1.4	29.5
CN(CC(=O)Nc1ccc(S(=O)(=O)N2CCCC2)cc1)Cc1ccc(Cl)cc1Cl	2.5	86.1*	-0.3	11.1	1.3
Cc1cc(C)c(O)c(-c2cc(C(=O)Nc3c(C)n(C)n(-c4ccccc4)c3=O)[nH]n2)c1	-5.1	·	·	-15.1	-12.3
CCOC(=O)N1CCN(CCC(=O)Nc2ccc(F)c(F)c2)CC1	1.7	·	·	3.1	13.8
c1coc(Cn2nnnc2CN2CCN(C3CCCC3)CC2)c1	12.9	74.0*	-0.5	0.9	11.0
O=C(Nc1ccccc1-c1ccccc1)C12CC3CC(CC(C3)C1)C2	-24.3	88.5*	0.1	27.3	-28.0
Fc1ccc(Oc2nc(-c3ccccc3)nnc2C(F)(F)F)cc1	2.0	-9.2	-0.3	-31.2	12.8
SMILES	HSF1 inhib	Lmaj promast	Hsp70 act	T cruzi repl	HSF-1 act
CN(C)c1ccc(C(C(=O)NC2CCCC2)N(C(=O)c2ccco2)C2CC2)cc1 (stereo not given)	2.4	·	·	12.7	-3.7
O=C(Nc1cccc(S(=O)(=O)N2CCCCC2)c1)c1cccs1	6.7	·	·	0.9	17.0
CCc1ccc2[nH]c(=O)c(C3C(C#N)=C(N)Oc4c3ccc3cccnc43)cc2c1 (stereo not given)	2.9	10.1	-0.3	58.8*	3.7
CCC(C)(C)NC(=O)CN(C(=O)CCC(=O)Nc1nccs1)c1ccccc1C	4.9	·	·	3.2	2.6
Cc1ccc(Cl)cc1N(CC(=O)Nc1cccc(N(C)S(C)(=O)=O)c1)S(C)(=O)=O	2.5	2.8	-0.1	-0.9	8.7
Cc1cccc(C)c1OC1(c2ccccc2)OC(=O)c2ccccc21 (stereo not given)	-4.3	98.3*	-0.3	10.2	-3.2

Source: PubChem
